LMPTP inh: LMPTP phosphatase inhibitors, primary screen, biochemical, fluorescence intensity, uHTS; 360,000 tested, 0.22% active; inhibition, % at 20 µM; AID 651560, 2012; Low molecular weight phosphotyrosine protein phosphatase (Homo sapiens), P24666; recombinant LMPTP-A, OMFP fluorogenic substrate;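 active = compounds that cut the enzyme signal by at least half of the control window in the single-dose screen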
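Assay system: LMPTP-A phosphatase enzyme | Input: 0.625 nM enzyme | Also added: Fluorogenic phosphatase substrate OMFP at 400 µM final | Compound dosing: One test concentration per compound, 20 µM, with 3% DMSO overall | Schedule: 50 min enzyme reaction at room temperature, protected from light | Signal: Fluorescence intensity | Benchmarks: no-enzyme and uninhibited controls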
Scp-1 inhibitor: Scp-1 phosphatase inhibitors, primary screen, biochemical, colorimetric, uHTS. Carboxy-terminal domain RNA polymerase II polypeptide A small phosphatase 1 (Homo …. 340,000 tested, 0.88% active. AID 493091, 2011. inhibition, % at 20 µM. Recombinant Scp1, phosphopeptide, malachite green phosphate absorbance;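 active = inhibition above about 50% at 20 µM, limit read from the data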
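Incubation: 45 min enzyme reaction at room temperature / System: truncated SCP-1 phosphatase (76-261aa) / Reagent: Phospho 17-mer peptide substrate / Buffer or medium: Acidic Tris acetate buffer with magnesium and detergent / Signal: absorbance at 630 nm / Doses: one concentration, 20 µM, with 1.0% DMSO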
SUMO1 PPI mod: modulators of SUMO1 protein-protein interactions, primary screen, biochemical, uHTS. Small ubiquitin-related modifier 1 (Homo sapiens), P63165. SUMO1 binding to a labelled peptide, TR-FRET, 1 h. inhibition, % at 20 µM. 360,000 tested, 0.33% active; in the data active = inhibition above about 37%
GRK2 aptamer HTS: compounds blocking aptamer binding on GRK2 – biochemical, human GRK2, bead flow cytometry, HTS, primary screen | Beta-adrenergic receptor kinase 1 (Homo sapiens), P25098 | FAM-aptamer displacement from GRK2 | inhibition of aptamer binding, % at 10 µM | 330,000 tested, 0.59% active;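 active = inhibition of aptamer binding above 40%, roughly 3 SD of noise, on plates passing a quality check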;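 note: median bead fluorescence of bound FAM aptamer so fluorescent compounds give negative values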
STEP block: STEP phosphatase inhibitors, primary screen, biochemical, fluorescence intensity, uHTS; Tyrosine-protein phosphatase non-receptor type 5 (Homo sapiens), P54829; recombinant STEP, OMFP fluorogenic substrate; inhibition, % at 20 µM; 360,000 tested, 0.25% active;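 active = inhibition at 20 µM, scaled per plate between control wells, above about 37%, limit read from the data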
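Test system: STEP tyrosine phosphatase / Reagent: OMFP at 25 µM / Doses: 20 µM, 1% DMSO / Read-out: percent inhibition scaled to no-enzyme and uninhibited-enzyme controls, plate-pattern corrected / Detection: FITC-channel fluorescence of OMFP product / Medium: Bis-Tris buffer pH 6.0, 2.5 mM DTT, 0.005% Tween 20 / Schedule: 20 min at room temperature, dark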
DNMT1 block: human DNMT1 methyltransferase inhibitors, primary screen, biochemical, molecular beacon, fluorescence, HinP1I cleavage, uHTS; 360,000 tested, 0.83% active; AID 588458, 2011; DNA (cytosine-5)-methyltransferase 1 (Homo sapiens), P26358; inhibition (reported as % activation of signal), % at 10 µM; in the data active = inhibition above about 50%
Target sequence (P26358 504-1616 limits assumed): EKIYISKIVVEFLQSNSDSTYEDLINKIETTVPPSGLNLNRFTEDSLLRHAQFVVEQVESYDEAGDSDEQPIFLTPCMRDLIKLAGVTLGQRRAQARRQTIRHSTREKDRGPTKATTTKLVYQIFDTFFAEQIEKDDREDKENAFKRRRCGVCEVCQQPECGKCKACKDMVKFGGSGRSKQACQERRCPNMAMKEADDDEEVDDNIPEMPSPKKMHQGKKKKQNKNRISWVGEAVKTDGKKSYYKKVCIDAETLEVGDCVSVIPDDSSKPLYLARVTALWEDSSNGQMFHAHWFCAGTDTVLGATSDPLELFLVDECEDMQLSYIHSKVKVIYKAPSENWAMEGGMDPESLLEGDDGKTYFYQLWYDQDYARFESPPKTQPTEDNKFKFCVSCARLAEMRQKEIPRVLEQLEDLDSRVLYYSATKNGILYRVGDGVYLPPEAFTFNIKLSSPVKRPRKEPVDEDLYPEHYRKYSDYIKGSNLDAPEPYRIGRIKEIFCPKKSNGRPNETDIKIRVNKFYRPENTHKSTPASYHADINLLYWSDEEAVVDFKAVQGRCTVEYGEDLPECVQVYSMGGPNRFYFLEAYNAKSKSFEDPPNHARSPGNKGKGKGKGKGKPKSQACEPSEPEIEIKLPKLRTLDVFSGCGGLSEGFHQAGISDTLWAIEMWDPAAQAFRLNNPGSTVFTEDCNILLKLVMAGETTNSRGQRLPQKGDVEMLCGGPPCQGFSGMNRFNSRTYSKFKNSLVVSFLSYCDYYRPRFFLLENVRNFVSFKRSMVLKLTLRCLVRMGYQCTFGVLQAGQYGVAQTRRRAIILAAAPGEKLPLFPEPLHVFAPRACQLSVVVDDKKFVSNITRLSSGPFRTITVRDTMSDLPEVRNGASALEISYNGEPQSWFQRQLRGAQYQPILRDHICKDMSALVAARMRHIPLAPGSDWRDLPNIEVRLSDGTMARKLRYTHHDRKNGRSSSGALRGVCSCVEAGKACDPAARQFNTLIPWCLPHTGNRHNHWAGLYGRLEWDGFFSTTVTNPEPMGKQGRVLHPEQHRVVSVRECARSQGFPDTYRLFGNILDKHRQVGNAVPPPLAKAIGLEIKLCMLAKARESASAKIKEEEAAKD
A number is an active result; n = inactive; x = no result shown. Hits are enriched below; roughly 2.2% of the tested compounds scored in any of these assays.

SMILES	LMPTP inh	Scp-1 inhibitor	SUMO1 PPI mod	GRK2 aptamer HTS	STEP block	DNMT1 block
CC(=O)Nc1ccc(-c2noc(-c3csc([C@@H]4C[C@H](O)[C@@H](CO)O4)n3)n2)cc1	n	x	n	x	n	n
O=C(C(O)c1ccccc1)N1CCN(S(=O)(=O)c2ccc(F)c(F)c2)CC1 (stereo unspecified)	n	x	n	x	x	x
O=C(OCCNc1nc(-c2ccccc2)nc2ccccc12)c1cccnc1	62	n	n	n	n	n
Cc1cccc(NC(=O)CSc2nc(N)c(NC(=O)c3ccccc3F)c(=O)[nH]2)c1	n	n	n	n	n	n
CCCCCCN1C[C@H](O)[C@@H](n2cc(C3CC3)nn2)C[C@@H]1c1ccccc1	n	x	n	x	n	n
C[C@H]1CN([C@@H](C)CO)S(=O)(=O)c2ccc(Br)cc2O[C@H]1CN(C)C(=O)Cc1ccncc1	n	x	n	x	n	n
O=C(N/N=C/c1ccc(OC(=O)c2ccc([N+](=O)[O-])cc2)cc1)c1cccnc1	n	n	n	n	n	n
CC(=O)c1sc(Nc2ccc3c(c2)OCO3)nc1C	n	x	n	x	n	n
COc1ccccc1C=NN=C(NN=Cc1ccccc1OC)NN=Cc1ccccc1OC	n	n	n	x	n	n
Cc1cc(C)c(NC(=S)N(CCN(C)C)Cc2cccs2)c(C)c1	n	n	n	n	n	n
COc1ccc(/C=N/NC(=O)c2ccccc2OC)cc1COc1ccccc1[N+](=O)[O-]	n	n	n	n	n	n
O=C(NC(=S)Nc1ccc2oc(=O)ccc2c1)c1cc2ccccc2o1	n	n	74.6	x	n	n
Fc1cccc(Cc2c(-c3ccco3)nc3ccc(Br)cn23)c1	n	x	n	x	n	50
COc1ccc2nc3cc(Cl)ccc3c(Nc3cc(CN4CCCC4)c(O)c(CN4CCCC4)c3)c2n1	50.1	x	n	n	n	64.6
COC(=O)c1ccc(=O)c2nc3/c(=C/O)c(O)cc(=O)c3[nH]c12	81	58	n	67	100	108
COc1cc(/C=C2\SC(=S)N(NS(=O)(=O)c3ccccc3)C2=O)ccc1O	n	60.2	n	n	n	n
O=C(COC(=O)CCC(=O)c1ccc(F)cc1)Nc1ccc2[nH]c(=O)[nH]c2c1	n	n	39	n	n	n
O=C(Nc1cccc(C(=O)O)c1)/C(=C\c1ccccc1)NC(=O)c1ccco1	n	x	n	x	n	n
O=c1cc2c(=O)oc3cc(O)c(O)oc3c2c(O)c1O	61	85	n	x	96	n
COC(=O)[C@@]1(C(C)C)N=C(c2cc(OC)c(OC)c(OC)c2)[C@]2(O1)C(=O)Nc1ccccc12	n	x	n	x	x	x
COc1ccccc1S(=O)(=O)N(C)C[C@@H]1OCc2cnnn2CCCC(=O)N([C@H](C)CO)C[C@H]1C	n	x	n	x	n	n
C[n+]1ccccc1/C=C/c1ccccc1Cl	n	98	n	n	n	n
O=C(N/N=C/c1cccc([N+](=O)[O-])c1)c1cc(-c2ccc3c(c2)OCO3)n[nH]1	n	n	72.8	n	n	n
COC(=O)c1ccc(C(=O)Nc2ccc3nc(-c4ccncc4)[nH]c3c2)cc1	n	n	51	n	n	n
CCNc1nc2c(c(=O)[nH]c(=O)n2C)n1CC(C)C	n	n	42.5	n	n	n
SMILES	LMPTP inh	Scp-1 inhibitor	SUMO1 PPI mod	GRK2 aptamer HTS	STEP block	DNMT1 block
COc1ccc(Cc2c(C(C)(C)C)nc3ccc(C)cn23)c(C)c1	n	x	n	x	n	n
CCN(CC(=O)Nc1ccccc1OC)C(=O)CCc1ccccc1	n	n	40	n	n	n
COc1ccc(C(CNS(=O)(=O)c2ccc(F)cc2)N2CCN(C)CC2)cc1 (stereo unspecified)	n	n	n	n	n	n
CCn1c(SCC(=O)N/N=C/c2ccc(C)o2)nnc1-c1ccccc1	n	n	n	n	n	n
CCn1c(SCC(=O)Nc2ccc(C)cc2)nnc1-c1ccc(O)cc1	n	n	44	n	n	n
Cc1ccc(-c2cc(C(F)(F)F)n3ncc(C(=O)NCc4ccco4)c3n2)cc1	n	n	n	n	n	n
COc1ccc(NC(=O)c2cccc(NC(=O)c3ccccc3)c2)cc1	n	n	n	n	n	n
COc1ccc(/C=N\NC(=O)c2cc3c(ccc4ccccc43)o2)cc1O	n	n	67.9	n	n	n
CC[n+]1ccccc1/C=C1\Sc2ccc(C)cc2N1C	n	79	n	n	n	n
Cc1cccc(NC(=O)C(=O)NCC2CCCN2S(=O)(=O)c2cccs2)c1 (stereo unspecified)	n	x	n	x	n	n
O=c1cc(-c2ccc(O)cc2)oc2c1ccc1ccccc12	54	n	90	n	n	n
CCc1ccc(NC(=O)c2cnc3scc(C)n3c2=O)cc1	n	n	n	n	n	n
O=C1c2ccc3c4c(ccc(c24)C(=O)N1c1ccc(O)cc1)C(=O)N(c1ccc(O)cc1)C3=O	n	n	88.2	n	n	n
C[C@H]1CN([C@@H](C)CO)C(=O)CCCn2cc(nn2)CO[C@@H]1CN(C)C(=O)Nc1ccc(-c2cccs2)cc1	n	x	n	x	n	n
COc1cccc2oc3cc(C#Cc4ccccn4)ccc3c(=O)c12	x	59	x	n	x	x
Cc1ccc(NC(=O)CN2C(=O)S/C(=C/c3ccc(-c4cccc(C(=O)O)c4)o3)C2=O)cc1	64.2	64.9	n	x	40.5	55.6
O=C1CC(c2ccco2)Cc2nc(Nc3nc(-c4ccccc4)c4ccccc4n3)ncc21 (stereo unspecified)	61	n	n	n	n	n
Cc1cc(Nc2ccccc2C(=O)O)n(-c2cccc(Cl)c2)n1	n	n	41.6	n	n	n
COc1cc([N+](=O)[O-])ccc1NC(=O)COC(=O)c1ccc(NC(N)=O)cc1	n	n	45	n	n	n
O=S(=O)(Nc1ccc(O)c2ncccc12)c1ccccc1F	n	x	n	x	n	59
CC[n+]1ccc2cc(OC)c(OC)cc2c1Cc1ccc(OC)c(OC)c1	n	96	n	n	n	n
COc1ccccc1C(=O)Nc1ccc(N2CCCCC2)cc1	n	n	n	n	n	n
Nc1nc(N)c2nc(CNc3ccc(C(=O)NC(CCC(=O)O)C(=O)O)cc3)cnc2n1 (stereo unspecified)	x	x	x	n	x	x
